Data on 2 molecules can be found in ChEMBL document CHEMBL4334459, “Identification of α-Mangostin as a Potential Inhibitor of Microtubule Affinity Regulating Kinase 4” (J Nat Prod, 2019).

The structures appear in SMILES notation. pIC50: −log10 of the molar value. Active and inactive are the calls of the source. The rule behind the calls is not given here.

Data set [1] addresses T1, MAP/microtubule affinity-regulating kinase 4 (Homo sapiens) (UniProt Q96L34).
T1 sequence (whole entry): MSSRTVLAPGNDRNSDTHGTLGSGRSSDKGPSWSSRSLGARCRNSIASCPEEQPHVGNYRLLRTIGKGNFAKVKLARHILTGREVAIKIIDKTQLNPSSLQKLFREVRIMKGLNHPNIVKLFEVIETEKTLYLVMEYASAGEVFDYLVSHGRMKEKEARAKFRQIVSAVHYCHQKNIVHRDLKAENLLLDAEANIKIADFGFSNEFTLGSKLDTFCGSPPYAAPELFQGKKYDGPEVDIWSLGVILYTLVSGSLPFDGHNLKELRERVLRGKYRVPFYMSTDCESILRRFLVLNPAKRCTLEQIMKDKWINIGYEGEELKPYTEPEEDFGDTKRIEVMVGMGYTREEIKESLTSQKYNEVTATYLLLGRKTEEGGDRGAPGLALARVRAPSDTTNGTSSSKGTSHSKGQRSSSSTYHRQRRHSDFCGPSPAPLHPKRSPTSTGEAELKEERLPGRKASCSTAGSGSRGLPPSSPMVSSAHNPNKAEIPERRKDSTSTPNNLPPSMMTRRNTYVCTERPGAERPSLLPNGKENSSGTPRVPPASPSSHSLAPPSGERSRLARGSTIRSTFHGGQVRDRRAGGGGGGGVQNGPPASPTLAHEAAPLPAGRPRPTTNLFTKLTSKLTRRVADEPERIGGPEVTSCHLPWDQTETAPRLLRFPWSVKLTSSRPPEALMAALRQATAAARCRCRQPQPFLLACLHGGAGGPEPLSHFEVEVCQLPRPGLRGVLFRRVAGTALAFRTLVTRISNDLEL
As to the kind of experiment: Inhibition of recombinant human MARK4 at 10 uM incubated for 2 hrs by [gamma32P]ATP assay. Put shortly:
(§1)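 Recombinant human MARK4 was incubated 2 h at 37 °C with 1 mM cold ATP plus [γ-32P]ATP (222 TBq mmol−1), with or without compound. Released 32Pi was separated from ATP by TLC, and spots were quantified as % ATP hydrolysis relative to a 100 nM enzyme positive control. Screening was at a single 10 μM; dose-response used 0.5−10 μM.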

In data set [2] the test system is MCF7. As to the kind of experiment: Antiproliferative activity against human MCF7 cells assessed as reduction in cell viability after 48 hrs by MTT assay. The note with it: MCF7, 48 h. It counts as functional, cell-based. Put shortly: (§2)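 Cells plated at 9000−10 000 cells/well, grown 24 h, then exposed to 0−50 μM compound for 48 h at 37 °C in 5% CO2, followed by a standard MTT read-out. HEK-293, MCF-7 and HepG2 were kept in DMEM with 10% heat-inactivated FBS and 1% penicillin−streptomycin. Viability is expressed as % of control, mean ± SD, n = 3. Paclitaxel served as positive control.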

In data set [3] the test system is MCF7. In words: Inhibition of cell migration in human MCF7 cells at IC50 after 48 hrs by phase contrast inverted microscopic based wound healing assay. It counts as functional.
Data set [4] relates to HepG2. In words: Antiproliferative activity against human HepG2 cells assessed as reduction in cell viability after 48 hrs by MTT assay. The note with it: HepG2, 48 h. In kind it is functional, cell-based. An outline of the steps:
as §2
In general terms: Formazan colour is commonly taken as a measure of viable cells.

The subject of another data set is HEK293. As to the kind of experiment: Cytotoxicity against human HEK293 cells assessed as reduction in cell viability upto 50 uM after 48 hrs by MTT assay. In kind it is cell-based. The note with it: hek293, 48 h. Put shortly: as §2
In data set [5] the test system is MCF7. In words: Induction of cell cycle arrest in human MCF7 cells assessed as accumulation at S phase at IC50 after 24 hrs by propidium iodide staining based Flow cytometric analysis (reference value: 20%). It counts as functional. (A flow cytometer gives signals particle by particle.)
Data set [6] relates to HepG2. As to the kind of experiment: Induction of cell cycle arrest in human HepG2 cells assessed as accumulation at S phase at IC50 after 24 hrs by propidium iodide staining based Flow cytometric analysis (reference value: 25%). In kind it is functional.
Data set [7] concerns the target T1, MAP/microtubule affinity-regulating kinase 4 (Homo sapiens). As to the kind of experiment: (§3) Inhibition of recombinant human MARK4 incubated for 2 hrs by [gamma32P]ATP assay. An outline of the steps:
as §1

Data set [8] deals with T2, MAP/microtubule affinity-regulating kinase 4 (Homo sapiens, UniProt Q96L34).
T2 sequence (Q96L34 whole entry): T1 sequence (whole entry)
Described as §3. Put shortly: as §1

Data set [9] deals with MCF7. In words: Induction of apoptosis in human MCF7 cells assessed as viable cells at IC50 after 24 hrs by annexin V-FITC/propidium iodide staining based Flow cytometric analysis (reference value: 99.99%). It counts as functional.
In data set [10] the test system is MCF7. As to the kind of experiment: Induction of cell cycle arrest in human MCF7 cells assessed as accumulation at G0/G1 phase at IC50 after 24 hrs by propidium iodide staining based Flow cytometric analysis (reference value: 65%). It counts as functional.
Data set [11] concerns the target T1, MAP/microtubule affinity-regulating kinase 4 (Homo sapiens). In words: Inhibition of MARK4 in human HepG2 cells assessed as reduction in ROS level at IC50 after 5 to 6 hrs by DCFDA staining using spectroflourimetric analysis. In kind it is cell-based.
For data set [12] the target is unchanged. As to the kind of experiment: Inhibition of MARK4 in human SH-SY5Y cells assessed as reduction in tau phosphorylation at IC50 after 24 hrs by flow cytometric analysis. In kind it is cell-based. An outline of the steps: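 SH-SY5Y cells were grown in 1:1 EMEM/F12 with 10% FBS and incubated with IC50 compound. After 24 h, about 1 × 10^6 cells were collected, fixed, and stained with anti-tau primary antibody for 2−3 h at 25 °C. Phospho-tau signal was read by flow cytometry against untreated cells.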

For data set [13], the system named is MCF7. As to the kind of experiment: Induction of apoptosis in human MCF7 cells assessed as apoptotic cells at IC50 after 24 hrs by annexin V-FITC/propidium iodide staining based Flow cytometric analysis (reference value: 0.01%). It counts as functional.
Data set [14] deals with HepG2. In words: Induction of apoptosis in human HepG2 cells assessed as apoptotic cells at IC50 after 24 hrs by annexin V-FITC/propidium iodide staining based Flow cytometric analysis (reference value: 2.68%). It counts as functional.
In data set [15] the test system is HepG2. In words: Induction of cell cycle arrest in human HepG2 cells assessed as accumulation at G0/G1 phase at IC50 after 24 hrs by propidium iodide staining based Flow cytometric analysis (reference value: 60%). In kind it is functional.
Data set [16] has as its system MCF7. As to the kind of experiment: Induction of cell cycle arrest in human MCF7 cells assessed as accumulation at G2 phase at IC50 after 24 hrs by propidium iodide staining based Flow cytometric analysis (reference value: 15%). In kind it is functional.
Data set [17] relates to HepG2. As to the kind of experiment: Induction of apoptosis in human HepG2 cells assessed as viable cells at IC50 after 24 hrs by annexin V-FITC/propidium iodide staining based Flow cytometric analysis (reference value: 97.32%). It counts as functional.
In data set [18] the test system is HepG2. As to the kind of experiment: Induction of cell cycle arrest in human HepG2 cells assessed as accumulation at S phase at IC50 after 24 hrs by propidium iodide staining based Flow cytometric analysis (reference value: 15%). In kind it is functional.
Data set [19] concerns the target T1, MAP/microtubule affinity-regulating kinase 4 (Homo sapiens). As to the kind of experiment: Binding affinity to recombinant human MARK 4 by fluorescence based Stem-Volme plot analysis. Put shortly:
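Intrinsic fluorescence of recombinant MARK4 (10 μM) was titrated with increasing ligand, using excitation at 280 nm and emission recorded from 300−400 nm. Quenching was fitted to a modified Stern−Volmer equation, log(Fo−F)/F = log Ka + n log[L]. Ka came from the intercept and n from the slope. Three independent triplicate titrations were averaged.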

Data set [20] has the same target. As to the kind of experiment: Inhibition of MARK4 in human MCF7 cells assessed as reduction in ROS level at IC50 after 5 to 6 hrs by DCFDA staining using spectroflourimetric analysis. It counts as cell-based.

As to `O=c1oc2c(O)c(O)cc3c(=O)oc4c(O)c(O)cc1c4c23`, the inhibition result in data set [1] is “Active”.
As a reminder, the pIC50 is −log10 of the IC50, conventionally taken in molar units. For `COc1c(O)cc2oc3cc(O)c(CC=C(C)C)c(O)c3c(=O)c2c1CC=C(C)C` [MANGOSTIN], the inhibition result (in data set [1]; with MCF7 [3]; in data set [11]; in [12]; in data set [20]) was “Active” in each case. The pIC50 with MCF7 [2] was 5.00; in the data set with HepG2 [4], 4.73; in [8], 5.75. Moreover, the Activity entry with HEK293 is reported as “Non-Toxic”; in the data set with MCF7 [5], 10%; in the data set on HepG2 [6], 15%; in the data set on MCF7 [9] it was 74.1%; in the data set with MCF7 [10], 83%; with MCF7 [13], 25.9%. Moreover, the Activity in the data set on HepG2 [14] is 19.7%; with HepG2 [15] it was 75%; in the data set with MCF7 [16], 7%; with HepG2 [17], 80.3%; in the data set with HepG2 [18], 10%. For the same molecule, in [7], the inhibition entry was “Dose-dependent effect”. For the same molecule, in data set [19], the Ka worked out at 5.2 ×10⁷ /M.
